OX1R antag-1 = OX1R (HCRTR1) antagonists, primary screen, fluorescence, CHO/OX1R cells, Fluo-8 calcium, orexin A; Fluo-8 calcium fluorescence; hit rate 0.43% among 330,000; inhibition, % at 5 µM;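 active = inhibition above its plate's threshold, mean inhibition of all tested compounds on the plate plus 3 SD, cut at about 37% in these data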
CHO parental Ca = ATP-evoked calcium signal inhibitors, parental CHO, primary screen, counter-screen for OX1R antagonist project, cell-based, fluorescence, Fluo-8 calcium dye | inhibition, % at 5.6 µM | parental CHO-K1, ATP-induced calcium, Fluo-8 fluorescence | AID 463079, 2010 | hit rate 0.63% among 330,000;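 active = inhibition above that plate's mean sample inhibition plus 3 SD, cut at about 26% in these data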
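Material – parental CHO cells · Reagent – ATP stimulus · Compound – single nominal dose of 5.6 µM per compound · Detection – Fluo-8 fluorescence · Read-out basis – percent inhibition of calcium signal · Controls – ATP-challenged DMSO wells low, unchallenged DMSO wells high · Repeats – no replicates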
NTR1 agonist = agonists of human NTR1, primary screen, imaging, U2OS cells, beta-arrestin-GFP, high content; Neurotensin receptor type 1 (Homo sapiens), P30989; NTR1-U2OS beta-arrestin-GFP spot imaging, agonist mode; activation, % at 20 µM; hit rate 0.17% among 330,000; AID 493036, 2011;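 active = activation at or above 40% of the spot to cytoplasm intensity ratio, with at least 20 cells analyzed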
Target sequence (P30989 whole entry, looked up): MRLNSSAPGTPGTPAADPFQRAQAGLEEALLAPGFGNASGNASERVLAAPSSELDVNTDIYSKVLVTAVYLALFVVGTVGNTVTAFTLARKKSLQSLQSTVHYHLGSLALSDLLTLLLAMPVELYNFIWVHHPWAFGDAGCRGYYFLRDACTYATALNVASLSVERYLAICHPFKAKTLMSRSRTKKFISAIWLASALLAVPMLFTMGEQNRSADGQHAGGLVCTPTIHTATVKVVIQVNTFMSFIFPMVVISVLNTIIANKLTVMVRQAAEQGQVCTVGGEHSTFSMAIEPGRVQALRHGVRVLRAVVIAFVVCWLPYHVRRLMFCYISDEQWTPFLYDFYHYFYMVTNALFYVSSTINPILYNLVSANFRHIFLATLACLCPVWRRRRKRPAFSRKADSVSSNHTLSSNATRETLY
TAAR1 antag = human TAAR1 antagonists, primary screen, Fluo-8 calcium fluorescence, CHO RD-HGA16 cells; inhibition, % at 3 µM; antagonist; Trace amine-associated receptor 1 (Homo sapiens), Q96RJ0; hit rate 1.5% among 360,000;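 active = inhibition above a per-plate cutoff, the mean inhibition of test compounds on that plate plus 3 SD, cut at about 49% in these data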
Target sequence (Q96RJ0 whole entry, looked up): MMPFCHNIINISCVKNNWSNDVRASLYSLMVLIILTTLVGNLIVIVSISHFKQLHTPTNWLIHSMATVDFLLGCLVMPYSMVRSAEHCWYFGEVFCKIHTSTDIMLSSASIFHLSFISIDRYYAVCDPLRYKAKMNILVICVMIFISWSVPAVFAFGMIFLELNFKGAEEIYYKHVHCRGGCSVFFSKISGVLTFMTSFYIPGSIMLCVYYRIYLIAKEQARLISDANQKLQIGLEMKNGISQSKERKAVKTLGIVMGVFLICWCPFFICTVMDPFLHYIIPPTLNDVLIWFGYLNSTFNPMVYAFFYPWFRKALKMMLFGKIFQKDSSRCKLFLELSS
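Test system: RD-HGA16 CHO cells with stable hTAAR1 and Gα16 / Probe or stimulus: EC80 β-phenethylamine stimulus / Times: seeding 17-24 h prior, 75-min 37 °C, 30-min RT dye loading / Detection: Fluo-8 calcium-sensitive fluorescence / Read-out basis: % inhibition scaled between DMSO and EC80 PEA controls / Repeats: singlicate, one well per test compound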
OX1R antag-2 = antagonists of human orexin 1 receptor (OX1R) | OX1R-expressing cells, FRET antagonist read-out | inhibition, % at 6.6 µM | hit rate 1.8% among 330,000; in the data active = inhibition mostly above about 38%, no sharp cut-off; inactive = mostly below about 40%
TAAR1 agonist = human TAAR1 agonists, primary screen, Fluo-8 calcium fluorescence, CHO RD-HGA16 cells | vehicle wells 0%, saturating PEA agonist 100% | activation, % at 3 µM | hit rate 0.99% among 360,000 | AID 624467, 2012;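 active = activation above the mean activation of all test compounds in the run plus 3 SD, cut at about 38% in these data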
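test system = CHO RD-HGA16 cells carrying human TAAR1 plus Gα16 | schedule = 17-24 h seeding, 75 min 37 °C dye, 30 min RT | compound dosing = 3 µM single concentration | control set = DMSO and PEA EC100 | replicates = n 1 | signal = Fluo-8 fluorescence, 5 s baseline then 140 s kinetic read | measure = percent activation vs PEA EC100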
OX1R Fluo8 conf = OX1R (HCRTR1) antagonists, confirmation, fluorescence, CHO/OX1R cells, Fluo-8 calcium, orexin A | shares compounds with OX1R antag-1 | orexin A calcium Fluo-8 fluorescence | inhibition, % at 5 µM | hit rate 38% among 1,100; in the data active = inhibition above about 29%
CHO Ca counter = ATP-evoked calcium inhibition in parental CHO, counter-screen for OX1R antagonist project, cell-based, fluorescence, CHO-K1, triplicate; shares compounds with OX1R antag-1; ATP-induced calcium, Fluo-8 fluorescence; inhibition, % at 5.6 µM; hit rate 9.3% among 1,100; AID 492965, 2010;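 active = inhibition above a per-plate limit, the mean inhibition of that plate's test compounds plus 3 SD, cut at about 25% in these data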
OX1R HTRF conf = OX1R (HCRTR1) antagonists, confirmation, cell-based, HTRF. shares compounds with OX1R antag-2. OX1R-expressing cells, HTRF antagonist assay. inhibition, % at 6.6 µM. hit rate 49% among 1,800; in the data active = inhibition above about 55%;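 also: CHO cells expressing OX1R stimulated with orexin A at about EC80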
CHO-K1 HTRF = signal inhibition in parental CHO-K1 cells, counter-screen for OX1R antagonist project, cell-based, HTRF; shares compounds with OX1R antag-2; HTRF counterscreen; inhibition, % at 6.6 µM; hit rate 48% among 1,800; AID 493232, 2011; in the data active = inhibition above about 17%
Of the large screens only hits and unclear results are named; the others gave an inactive call (follow-up assays come after a bar, where shown). A selection: hits, their analogues and other compounds. The true share with any hit is near 4%.

COc1cccc(/C=N/NC(=O)c2nnn(-c3nonc3N)c2CN(C)c2ccccc2)c1	OX1R antag-1 52.0, OX1R antag-2 69.6 | OX1R Fluo8 conf 40.6 | CHO Ca counter inactive | OX1R HTRF conf 93.1 | CHO-K1 HTRF inactive
CC(C)NC(=O)OC[C@@H]1CSCCS(=O)(=O)N1	none (no result: OX1R antag-1, CHO parental Ca, NTR1 agonist, OX1R antag-2)
N#C/C(=C\Nc1ccc2c(c1)OCCO2)c1nc(-c2ccccc2)cs1	none
COc1ccc(-c2nc(CS(=O)(=O)CC(=O)NCCCN3CCOCC3)c(C)o2)cc1	none
CC(O)[C@@H](NC(=O)C1CCC(CNC(=O)[C@H](Cc2ccccc2)NC(=O)OC(C)(C)C)CC1)C(=O)O (stereo partly drawn)	none
CN(Cc1c(C(=O)N/N=C/c2cccs2)nnn1-c1nonc1N)c1ccccc1	OX1R antag-1 54.6, OX1R antag-2 81.5 | OX1R Fluo8 conf 31.7 | CHO Ca counter inactive | OX1R HTRF conf 89.5 | CHO-K1 HTRF inactive
COc1ccc(NC(=O)c2cc([N+](=O)[O-])ccc2O)cc1	OX1R antag-2 70.5 | OX1R Fluo8 conf inactive | CHO Ca counter inactive | OX1R HTRF conf inactive | CHO-K1 HTRF inactive
O=S(=O)(NC1CC1)c1ccc(S(=O)(=O)N2CCCc3ccccc32)cc1	OX1R antag-1 82, OX1R antag-2 37 | OX1R Fluo8 conf 60 | CHO Ca counter inactive | OX1R HTRF conf 62 | CHO-K1 HTRF inactive
O=C(OCc1cc(=O)n2c(n1)sc1ccccc12)c1cccc(O)c1	OX1R antag-2 97.2 | OX1R Fluo8 conf 52.0 | CHO Ca counter inactive | OX1R HTRF conf 86.3 | CHO-K1 HTRF inactive
c1ccc(-c2sc3ccccc3c2-c2ccc(OCCN3CCCCC3)cc2)cc1	none
Cc1cc(SCC(=O)c2ccc3c(c2)OCO3)nc2ccccc12	OX1R antag-2 59.0 | OX1R Fluo8 conf inactive | CHO Ca counter inactive | OX1R HTRF conf 87.0 | CHO-K1 HTRF inactive
O=C(CN1C(=O)/C(=C\c2cccc(Br)c2)Oc2ccccc21)NCC1CCCO1 (stereo not drawn)	OX1R antag-2 67.5 | OX1R Fluo8 conf 78.8 | CHO Ca counter inactive | OX1R HTRF conf 90.2 | CHO-K1 HTRF inactive
COc1ccc2c(c1)[nH]c(=O)c1sc3ccccc3c12	OX1R antag-2 71.4 (no result: TAAR1 antag, TAAR1 agonist) | OX1R Fluo8 conf 39.0 | CHO Ca counter inactive | OX1R HTRF conf 92.3 | CHO-K1 HTRF inactive
CCOC(=O)Cc1csc(NC(=O)c2ccc3ccccc3n2)n1	none
Cn1c(SCc2ccc(F)cc2Cl)nc2ccccc2c1=O	none | OX1R Fluo8 conf inactive | CHO Ca counter inactive
COCCCNC(=O)c1ccc(OC)c(OC2CCN(C(C)C)CC2)c1	none
O=C(NCc1ccccn1)c1ccc(OC2CCN(Cc3ccc(Cl)s3)CC2)cc1	none
Cc1ccc(Cl)cc1NC(=O)Cn1nc(-c2cccs2)ccc1=O	OX1R antag-1 58.0, OX1R antag-2 98.3 | OX1R Fluo8 conf inactive | CHO Ca counter inactive | OX1R HTRF conf 60.6 | CHO-K1 HTRF inactive
CC(C)(C)[C@@H]1COC(=O)[C@H](Cc2ccc(F)cc2)C/C=C\C[C@@H](CC(=O)N(CCO)Cc2ccccc2)C(=O)N1	OX1R antag-2 67 | OX1R Fluo8 conf inactive | CHO Ca counter inactive | OX1R HTRF conf 72 | CHO-K1 HTRF inactive
Cc1ccc(NC(=O)CN2CCCC2c2cccs2)cc1S(=O)(=O)N1CCCCC1 (stereo not drawn)	OX1R antag-1 43, OX1R antag-2 30 | OX1R Fluo8 conf inactive | CHO Ca counter inactive | OX1R HTRF conf inactive | CHO-K1 HTRF inactive
CC(=O)c1ccc(OCc2cc(C(=O)N(C)CCOc3ccc(C)cc3)no2)cc1	none | OX1R Fluo8 conf inactive | CHO Ca counter inactive
CCc1ccc(/C=C2/Sc3ccccc3N(CC(=O)NCC3CCCO3)C2=O)cc1 (stereo not drawn)	OX1R antag-1 84.2, OX1R antag-2 95.1 | OX1R Fluo8 conf 44.9 | CHO Ca counter inactive | OX1R HTRF conf 86.9 | CHO-K1 HTRF inactive
CCOC(=O)[C@]12CCC=C1N(Cc1ccc(Cl)cc1Cl)C(=O)[C@H](CC(=O)NCCc1ccccc1OC)C2	none (no result: OX1R antag-1, CHO parental Ca, NTR1 agonist, OX1R antag-2)
COc1ccc(-n2c(C)nnc2SCC(=O)N2CCOCC2)cc1	none
COc1ccccc1C(=O)Nc1ccc2nc3n(c(=O)c2c1)CCCC3	OX1R antag-2 94.7 | OX1R Fluo8 conf 30.6 | CHO Ca counter inactive | OX1R HTRF conf 97.1 | CHO-K1 HTRF inactive
Cc1cc(C)cc(CSCC(=O)N/N=C/c2ccc(OCC(=O)NCc3ccco3)cc2)c1	OX1R antag-1 50.3, OX1R antag-2 58.5 (no result: TAAR1 antag, TAAR1 agonist) | OX1R Fluo8 conf 31.8 | CHO Ca counter inactive | OX1R HTRF conf inactive | CHO-K1 HTRF inactive
COc1cc2cc(C(=O)N/N=C/c3ccccc3Cl)[nH]c2cc1OC	OX1R antag-2 75.9 | OX1R Fluo8 conf inactive | CHO Ca counter inactive | OX1R HTRF conf 89.3 | CHO-K1 HTRF inactive
CCn1c(-c2ccccc2Cl)nn(CC(=O)Nc2cc(Cl)ccc2Cl)c1=S	OX1R antag-1 46, OX1R antag-2 54 | OX1R Fluo8 conf inactive | CHO Ca counter inactive | OX1R HTRF conf inactive | CHO-K1 HTRF inactive
C#CCN(Cc1ccco1)C(=O)c1nnc2c3ccccc3n(S(=O)(=O)c3ccc(C)cc3)c2n1	none (no result: OX1R antag-1, CHO parental Ca, NTR1 agonist, OX1R antag-2)
O=S1(=O)CCO[C@H]2Cc3ccccc3[C@H]2N1Cc1ccc(F)cc1	none
COc1ccc(C(=O)N/C(=C/c2ccc(Cl)cc2)C(=O)Nc2ccc(C(=O)O)cc2)cc1	none (no result: OX1R antag-1, CHO parental Ca, OX1R antag-2)
Cn1c(=O)n(CCCO)c(=O)c2c1nc1n2CCCN1Cc1ccccc1	none
Cc1ccc(S(=O)(=O)NCC2CCN(C(=O)C(=O)c3cc4ccccc4o3)CC2)cc1	none (no result: OX1R antag-1, CHO parental Ca, NTR1 agonist, OX1R antag-2)

Screens from PubChem.
